Tests used:
K562 = assay: Growth inhibition of human K562 cells after 48 hrs by SRB assay; assay type: functional; settings: K562, 48 h
Method in brief: (§1)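 NCI 60-panel five-dose assay at 0.01, 0.1, 1, 10 and 100 μM. Cells in RPMI 1640 with 5% FBS and 2 mM L-glutamine, preincubated 24 h, with time-zero plates TCA-fixed. Drug exposure 48 h at 37 °C. Read by SRB staining at 515 nm. GI50 is the concentration where [(Ti−Tz)/(C−Tz)]×100 = 50, taken from log concentration versus % growth curves.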

A549 = assay: Growth inhibition of human A549 cells after 48 hrs by SRB assay; assay type: functional; settings: A549, 48 h; method in brief: as §1
EKVX [1] = assay: Growth inhibition of human EKVX cells after 48 hrs by SRB assay; assay type: functional; method in brief: as §1
COLO 205 = assay: Growth inhibition of human COLO205 cells after 48 hrs by SRB assay; assay type: functional; settings: COLO 205, 48 h; method in brief: as §1
SW-620 = assay: Growth inhibition of human SW620 cells after 48 hrs by SRB assay; assay type: functional; settings: SW-620, 48 h
Method in brief: (§2)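 NCI-60 panel cells grown in RPMI 1640 with 5% FBS and 2 mM L-glutamine, then seeded at 5000–40,000 cells/well by doubling time and preincubated for 24 h. Compound in DMSO was tested either at 10^-5 M alone or at 0.01–100 μM in five doses, for 48 h at 37 °C. Cells were fixed with cold TCA (10% final), stained with SRB, and read at 515 nm. GI50 was taken from % growth relative to time-zero and control wells.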

SNB-75 = assay: Growth inhibition of human SNB75 cells after 48 hrs by SRB assay; assay type: functional; settings: SNB-75, 48 h; method in brief: as §2
U-251 = assay: Growth inhibition of human U251 cells after 48 hrs by SRB assay; assay type: functional; settings: U-251, 48 h; method in brief: as §2
MDA-MB-435 [2] = assay: Growth inhibition of human MDA-MB-435 cells after 48 hrs by SRB assay; assay type: functional; settings: MDA-MB-435, 48 h; method in brief: as §1
SK-MEL-28 = assay: Growth inhibition of human SK-MEL-28 cells after 48 hrs by SRB assay; assay type: functional; settings: SK-MEL-28, 48 h; method in brief: as §2
SK-MEL-5 = assay: Growth inhibition of human SK-MEL-5 cells after 48 hrs by SRB assay; assay type: functional; settings: SK-MEL-5, 48 h; method in brief: as §2
UACC-62 [3] = assay: Growth inhibition of human UACC62 cells after 48 hrs by SRB assay; assay type: functional; settings: UACC-62, 48 h; method in brief: as §2
OVCAR-4 = assay: Growth inhibition of human OVCAR4 cells after 48 hrs by SRB assay; assay type: functional; settings: OVCAR-4, 48 h; method in brief: as §1
NCI/ADR-RES = assay: Growth inhibition of human NCI/ADR-RES cells after 48 hrs by SRB assay; assay type: functional; method in brief: as §1
SK-OV-3 = assay: Growth inhibition of human SKOV3 cells after 48 hrs by SRB assay; assay type: functional; settings: SK-OV-3, 48 h; method in brief: as §2
A498 = assay: Growth inhibition of human A498 cells after 48 hrs by SRB assay; assay type: functional; settings: A498, 48 h; method in brief: as §1
SN12C [4] = assay: Growth inhibition of human SN12C cells after 48 hrs by SRB assay; assay type: functional; method in brief: as §2
MDA-MB-231 = assay: Growth inhibition of human MDA-MB-231 cells after 48 hrs by SRB assay; assay type: functional; settings: MDA-MB-231, 48 h; method in brief: as §1
[5] = Growth inhibition of human Hs 578T cells after 48 hrs by SRB assay; assay type: functional; method in brief: as §1
T47D = assay: Growth inhibition of human T47D cells after 48 hrs by SRB assay; assay type: functional; method in brief: as §2
NCI-H322M = assay: Cytotoxicity against human NCI-H322M cells after 48 hrs by SRB assay; assay type: cell-based
Method in brief: (§3)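 NCI-60 five-dose screen in RPMI 1640 with 5% FBS and 2 mM L-glutamine; 5000–40,000 cells/well, 24 h pre-incubation. DMSO stocks diluted to 0.01, 0.1, 1, 10 and 100 μM final; 48 h at 37 °C, 5% CO2. Fixed with TCA (10% final adherent, 16% suspension), stained with 0.4% SRB, A515. GI50, TGI and LC50 taken from time-zero, control and test absorbances.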

EKVX [6] = assay: Cytotoxicity against human EKVX cells after 48 hrs by SRB assay; assay type: cell-based; method in brief: as §3
SR = assay: Cytotoxicity against human SR cells after 48 hrs by SRB assay; assay type: cell-based
Method in brief: (§4)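 NCI-60 five-dose screen. Cells grown in RPMI 1640 with 5% FBS and 2 mM L-glutamine and pre-incubated 24 h; a time-zero plate is TCA-fixed. Drug added at 0.01, 0.1, 1, 10 and 100 µM (DMSO stock) for 48 h at 37 °C, 5% CO2. Fixed with cold TCA (10% final for adherent, 16% for suspension cells), stained with 0.4% SRB, A515. GI50, TGI and LC50 taken from dose-response curves.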

MOLT-4 = assay: Cytotoxicity against human MOLT4 cells after 48 hrs by SRB assay; assay type: cell-based; settings: molt-4, 48 h; method in brief: as §3
[7] = Cytotoxicity against human […] cells after 48 hrs by SRB assay; assay type: cell-based; method in brief: as §3
HCC 2998 = assay: Cytotoxicity against human HCC2998 cells after 48 hrs by SRB assay; assay type: cell-based; settings: hcc 2998, 48 h; method in brief: as §3
HCT-15 = assay: Cytotoxicity against human HCT15 cells after 48 hrs by SRB assay; assay type: cell-based; settings: hct-15, 48 h; method in brief: as §3
SF-268 = assay: Cytotoxicity against human SF268 cells after 48 hrs by SRB assay; assay type: cell-based; settings: sf-268, 48 h; method in brief: as §3
Malme-3M = assay: Cytotoxicity against human MALME-3M cells after 48 hrs by SRB assay; assay type: cell-based; method in brief: as §3
M14 = assay: Cytotoxicity against human M14 cells after 48 hrs by SRB assay; assay type: cell-based; settings: m14, 48 h; method in brief: as §3
MDA-MB-435 [8] = assay: Cytotoxicity against human MDA-MB-435 cells after 48 hrs by SRB assay; assay type: cell-based; settings: mda-mb-435, 48 h; method in brief: as §3
UACC-62 [9] = assay: Cytotoxicity against human UACC62 cells after 48 hrs by SRB assay; assay type: cell-based; settings: uacc-62, 48 h; method in brief: as §4
OVCAR-5 = assay: Cytotoxicity against human OVCAR5 cells after 48 hrs by SRB assay; assay type: cell-based; settings: ovcar-5, 48 h; method in brief: as §3
CAKI-1 = assay: Cytotoxicity against human Caki1 cells after 48 hrs by SRB assay; assay type: cell-based; settings: caki-1, 48 h; method in brief: as §3
SN12C [10] = assay: Cytotoxicity against human SN12C cells after 48 hrs by SRB assay; assay type: cell-based; method in brief: as §3
MCF7 = assay: Cytotoxicity against human MCF7 cells after 48 hrs by SRB assay; assay type: cell-based; settings: mcf7, 48 h; method in brief: as §3
[11] = Cytotoxicity against human Hs 578T cells after 48 hrs by SRB assay; assay type: cell-based; method in brief: as §3

O=c1c2ccccc2nc(-c2ccco2)n1/N=C/c1ccccc1Cl
GI50 (K562): > 100 µM
TGI (K562): > 100 µM
GI50 (A549): 4.78 µM
TGI (A549): > 100 µM
GI50 (EKVX [1]): 7.23 µM
TGI (EKVX [1]): > 100 µM
GI50 (COLO 205): 4.96 µM
TGI (COLO 205): 34.1 µM
GI50 (SW-620): 4.68 µM
TGI (SW-620): 12.7 µM
GI50 (SNB-75): 4.1 µM
TGI (SNB-75): 7.51 µM
GI50 (U-251): 4.12 µM
TGI (U-251): 32.3 µM
GI50 (MDA-MB-435 [2]): 8.23 µM
TGI (MDA-MB-435 [2]): 17 µM
GI50 (SK-MEL-28): 4.45 µM
TGI (SK-MEL-28): 18.6 µM
GI50 (SK-MEL-5): 5.56 µM
TGI (SK-MEL-5): 31.8 µM
GI50 (UACC-62 [3]): 6.38 µM
TGI (UACC-62 [3]): > 100 µM
GI50 (OVCAR-4): 1.82 µM
TGI (OVCAR-4): 6.48 µM
GI50 (NCI/ADR-RES): 2.45 µM
TGI (NCI/ADR-RES): 8.78 µM
GI50 (SK-OV-3): 3.68 µM
TGI (SK-OV-3): 14.8 µM
GI50 (A498): 5.76 µM
TGI (A498): 16.7 µM
GI50 (SN12C [4]): 4.89 µM
TGI (SN12C [4]): > 100 µM
GI50 (MDA-MB-231): 3.13 µM
TGI (MDA-MB-231): 7.84 µM
GI50 [5]: 15.2 µM
TGI [5]: > 100 µM
GI50 (T47D): 6.89 µM
TGI (T47D): > 100 µM
LC50 (NCI-H322M): > 100 µM
LC50 (EKVX [6]): > 100 µM
LC50 (SR): > 100 µM
LC50 (MOLT-4): > 100 µM
LC50 [7]: > 100 µM
LC50 (HCC 2998): > 100 µM
LC50 (HCT-15): > 100 µM
LC50 (SF-268): > 100 µM
LC50 (Malme-3M): > 100 µM
LC50 (M14): > 100 µM
LC50 (MDA-MB-435 [8]): > 100 µM
LC50 (UACC-62 [9]): > 100 µM
LC50 (OVCAR-5): > 100 µM
LC50 (CAKI-1): > 100 µM
LC50 (SN12C [10]): > 100 µM
LC50 (MCF7): > 100 µM
LC50 [11]: > 100 µM

Source: ChEMBL document CHEMBL1781959, “Synthesis and in vitro antitumor activity of substituted quinazoline and quinoxaline derivatives: search for anticancer agent” (Eur J Med Chem, 2011)
